# Rows were chosen to be rich in hits. Some 2.3% of all compounds tested hit in one or more screens of this group.
# PAFAH1B2 inh: PAFAH1B2 enzyme inhibitors, primary screen, biochemical, fluorescence polarization, human; Platelet-activating factor acetylhydrolase IB subunit alpha2 (Homo sapiens), P68402; recombinant PAFAH1B2, FP-rhodamine activity probe; inhibition, % at 3.39 µM; 1.2% of 340,000 active; AID 492953, 2010;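 active = inhibition above the mean of all tested compounds plus 3 SD, cut at about 24% in these data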;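 also: 0% = enzyme with DMSO and 100% = wells lacking PAFAH1B2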
# PAFAH2 inh: PAFAH2 enzyme inhibitors, primary screen, biochemical, fluorescence polarization, human; inhibition, % at 3.39 µM; recombinant PAFAH2, FP-rhodamine activity probe; 0.99% of 340,000 active; AID 492956, 2010;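 active = inhibition above the mean over all tested compounds plus 3 SD, cut at about 30% in these data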;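 also: inhibitors block probe labeling of enzyme so polarization drops; 0% = enzyme with DMSO and 100% = wells lacking PAFAH2 protein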
# PAFAH1B3 inh: PAFAH1B3 enzyme inhibitors, primary screen, biochemical, fluorescence polarization, human | Platelet-activating factor acetylhydrolase IB subunit alpha1 (Homo sapiens), Q15102 | recombinant PAFAH1B3, FP-rhodamine probe | inhibition, % at 3.39 µM | 0.28% of 340,000 active | AID 492972, 2010;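 active = inhibition above the screen-wide average of all tested compounds plus 3 SD, cut at about 25% in these data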;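 also: 0% = enzyme with DMSO only and 100% = wells lacking PAFAH1B3 protein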
# Apaf1 inhib: inhibitors of human Apaf-1 apoptosome, primary screen, biochemical, DEVD-Rh110 fluorescence, uHTS; Apoptotic protease-activating factor 1 (Homo sapiens), O14727; reconstituted apoptosome caspase-3 activity; inhibition, % at 20 µM; 0.71% of 330,000 active; AID 489030, 2010; active = inhibition of at least 40% at 20 µM;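 also: plate controls were DMSO wells for no effect and DEVD-CHO caspase inhibitor wells for full effect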
#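 Material: biochemical Apaf-1 apoptosome reconstitution. Medium: Hepes buffer, pH 7.5. Also added: cytochrome c activation, bis-DEVD rhodamine 110 substrate. Timing: 30 min compound preincubation, 50 min activation, room temperature. Measured by: rhodamine 110 fluorescence at Ex 480/Em 540 nm.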
# TDP2 absorb: human TDP2 enzyme inhibitors, primary screen, biochemical, epi absorbance, recombinant enzyme. Tyrosyl-DNA phosphodiesterase 2 (Homo sapiens), O95551. T5PNP hydrolysis, p-nitrophenol absorbance 415 nm. inhibition, % at 12.8 µM. 0.34% of 370,000 active. AID 720702, 2013;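 active = inhibition above the mean of all tested compounds plus 3 SD, set per campaign, cut at about 25% in these data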;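 also: 0% = DMSO with enzyme and 100% = buffer with substrate but no TDP2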
#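 Assay system: Recombinant human TDP2 | Quantity: 120 nM TDP2 per well | Incubation: 2 h at 37 °C | Signal: Epi absorbance | Evaluation: Percent inhibition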
# Apaf-1 inh conf2: Apaf-1 inhibitors, single-dose retest, confirmation, biochemical, fluorescence, DEVD-Rh110, 20 µM. shares compounds with Apaf1 inhib. reconstituted apoptosome, caspase-3 DEVD-Rh110 fluorescence. inhibition, % at 20 µM. 25% of 1,800 active;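 active = mean inhibition of at least 40% at 20 µM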;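 also: plate controls were DMSO wells for no effect and DEVD-CHO caspase inhibitor control wells for full effect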
# Rh110 quench: Rh110 fluorescence interference by putative Apaf-1 inhibitors, confirmation, artefact control for Apaf-1 inhibitor project, biochemical, 20 µM | shares compounds with Apaf1 inhib | quenched caspase reaction | activation (fluorescence interference), % at 20 µM | 1,800 tested, under 10 active;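 active = signal rise of 40% or more at 20 µM, treated as a fluorescence artifact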
# The depositor's hits bear a star; nt = no result shown; ! = a repeat was not active.
SMILES,PAFAH1B2 inh,PAFAH2 inh,PAFAH1B3 inh,Apaf1 inhib,TDP2 absorb,others
O=C1NC(=O)N(Cc2ccccc2)C(=O)/C1=C\C=C\c1ccco1,3,22,3,11,-20,
OCCNc1c2c(nc3ccccc13)CCCC2,-3,0,4,-2,0,
COC(=O)C1C=C2c3cccc4[nH]cc(c34)CC2N(C)C1 (stereo not drawn),nt,nt,nt,56*,nt,
Nc1cncc(C(=O)O)c1,2,-2,-3,41*!,-3,
COc1ccc2c(c1)NP(=S)(c1ccccc1)N2C (stereo not drawn),12,7,13,nt,1,
Cc1ccc(C[n+]2c(-c3ccc(C)cc3)cc(-c3ccc(C)cc3)cc2-c2ccc(C)cc2)cc1,-1,6,10,79*,nt,Apaf-1 inh conf2=37;Rh110 quench=7
CC(NC(=O)OC1CC2CCC1(C)C2(C)C)P(=O)(Oc1ccccc1)Oc1ccccc1 (stereo not drawn),nt,nt,nt,nt,7,
CC(C)OCCCNC(=O)c1c(N)n(Cc2cccs2)c2nc3ccccc3nc12,-1,-9,-3,95*,-14,Apaf-1 inh conf2=34;Rh110 quench=14
COc1ccc(CC2=NCCc3cc(OC)c(OC)cc32)cc1OC,nt,nt,nt,nt,31*,
Cc1ccc(OC(=O)N(C)C[C@H]2OCc3cnnn3CCCC(=O)N([C@@H](C)CO)C[C@@H]2C)cc1,nt,nt,nt,nt,6,
C[N+]1=C(N)NC2=C3CCCCC3ONC2C1 (stereo not drawn),nt,nt,nt,nt,4,
CCCNC1=C(C)C(=O)C2=C(C1=O)C(COC(N)=O)[C@]1(OC)C3NC3CN21 (stereo partly drawn),2,2,0,57*,-1,
C=CCNC(=O)c1c(N)n(CCN2CCOCC2)c2nc3ccccc3nc12,3,10,4,-17,-9,
CN1CC[C@@H]2CN[C@H](c3ccccc3)C[C@@H]21,nt,nt,nt,nt,-3,
O=S(=O)(c1ccc(Cl)cc1)N1Cc2ccc(Br)cc2-n2nncc2C1,nt,nt,nt,nt,6,
COCCNC(=O)c1c(NC(=O)c2ccc(Br)o2)n(Cc2ccccc2)c2nc3ccccc3nc12,0,16,2,67*,11,Apaf-1 inh conf2=25;Rh110 quench=-7
CCCCCCCSc1cc(OC)c(CCN(C)C)cc1OC,5,-7,-5,56*,-8,Apaf-1 inh conf2=13;Rh110 quench=11
COCCOC(=O)c1c(N)n(Cc2ccc(OC)cc2)c2nc3ccccc3nc12,3,-4,-3,66*,-1,Apaf-1 inh conf2=21;Rh110 quench=9
CC(C)S(=O)(=O)N1Cc2ccc(Br)cc2-n2nncc2C1,nt,nt,nt,nt,-4,
CC(=O)C1=C(C)OC2=C(C(=O)CCC2)[C@@]12C(=O)N(C)c1ccccc12,nt,nt,nt,nt,0,
CCOC(=O)c1c(N)n(Cc2ccc(OC)cc2)c2nc3ccccc3nc12,nt,nt,nt,nt,-5,
COc1cccc(NC2=NCCS2)c1,nt,nt,nt,nt,-1,
O=C1CC(N2CCC(n3c(=O)[nH]c4ccccc43)CC2)C(=O)N1c1ccc(F)cc1 (stereo not drawn),1,7,1,-18,-17,
CCCCCSc1cc(OC)c(CCN)cc1OC,7,12,8,6,-1,
CC(C)CCn1c(N)c(C(=O)NCc2cccs2)c2nc3ccccc3nc21,3,0,2,89*,nt,Apaf-1 inh conf2=30;Rh110 quench=5
SMILES,PAFAH1B2 inh,PAFAH2 inh,PAFAH1B3 inh,Apaf1 inhib,TDP2 absorb,others
CC(NC(=O)OCc1ccccc1)P(=O)(Oc1ccccc1)Oc1ccccc1 (stereo not drawn),nt,nt,nt,nt,2,
CCCN1CCc2cccc3c2[C@H]1Cc1ccc(O)c(O)c1-3,3,-7,16,53*,nt,Apaf-1 inh conf2=13;Rh110 quench=10
O=c1[nH]c2ccccc2n1C1CCN(CCCC(c2ccc(F)cc2)c2ccc(F)cc2)CC1,8,-8,0,56*,-4,Apaf-1 inh conf2=14;Rh110 quench=2
CC(C)OC(=O)c1c(N)n(Cc2ccco2)c2nc3ccccc3nc12,-4,5,13,4,10,
O=C(O)CCC(=O)NCCC1=c2ccccc2=N/C1=C\c1c(O)n(Cc2ccc(F)cc2)c(=S)[nH]c1=O,41*,38*,-2,2,-2,
O=C(O)c1ccc(Cl)nc1,-2,-1,11,-5,-4,
C[n+]1c2ccccc2nc2ccc(NCCO)cc21,72*,83*,82*,94*,19,
CCN(CC)c1ccc(N=Cc2c(O)n(-c3cc(OC)ccc3OC)c(=O)[nH]c2=O)cc1,7,-7,0,48*,8,Apaf-1 inh conf2=13;Rh110 quench=1
CCCNC(=O)c1c(N)n(Cc2ccc3c(c2)OCO3)c2nc3ccccc3nc12,0,0,-7,83*,nt,Apaf-1 inh conf2=20;Rh110 quench=-4
CC[C@@H](CO)NC(=O)[C@@H]1C=C2c3cccc4[nH]cc(c34)C[C@H]2N(C)C1,3,1,10,nt,9,
Nc1c(C(=O)NCC2CCCO2)c2nc3ccccc3nc2n1Cc1ccco1 (stereo not drawn),5,-4,-4,32,-6,
O=C(NCCN1CCC2(CC1)C(=O)NCN2c1ccccc1)c1ccc(Cl)cc1,nt,nt,nt,nt,6,
CCN(CCO)c1ccc(N=Cc2c(O)n(C)c(=S)[nH]c2=O)cc1,nt,nt,nt,51*,24,Apaf-1 inh conf2=16;Rh110 quench=-7
CC(C)CNC(=O)c1c(N)n(Cc2ccc3c(c2)OCO3)c2nc3ccccc3nc12,9,13,12,96*,4,Apaf-1 inh conf2=34;Rh110 quench=-2
N#CC(C#N)=NNc1ccc(S(N)(=O)=O)cc1,2,9,32*,-31,-1,
COC1CC=C2CCN3CCC4=C(CC(=O)OC4)C23C1 (stereo not drawn),nt,nt,nt,nt,10,

# High-throughput results as filed in PubChem BioAssay.
